ChEMBL document CHEMBL4017511, “Discovery of Fragment-Derived Small Molecules for in Vivo Inhibition of Ketohexokinase (KHK)” (J Med Chem, 2017)
Converted amounts (≈) assume the structure as drawn. The source made the active and inactive calls. The rule behind the calls is not given here.

Experiments:
Ketohexokinase [1] = target: T1, Ketohexokinase (Homo sapiens, UniProt P50053); assay: Binding affinity to full length recombinant human biotin-labeled KHK by SPR assay
T1 sequence (P50053 whole entry): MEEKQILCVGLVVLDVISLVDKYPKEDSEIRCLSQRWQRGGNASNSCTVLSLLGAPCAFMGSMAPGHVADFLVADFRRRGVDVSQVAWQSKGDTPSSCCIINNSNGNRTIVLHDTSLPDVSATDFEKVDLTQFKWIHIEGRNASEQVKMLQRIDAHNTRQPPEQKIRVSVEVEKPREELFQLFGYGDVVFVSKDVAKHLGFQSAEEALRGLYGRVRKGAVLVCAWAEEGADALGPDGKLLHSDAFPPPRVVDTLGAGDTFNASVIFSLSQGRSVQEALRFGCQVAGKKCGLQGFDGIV
Procedure, shortened: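 Full-length biotinylated KHK captured on a streptavidin sensor (7000-8000 RU). Run buffer was 50 mM HEPES pH 7.4, 150 mM NaCl, 0.01% P20, 500 µM TCEP, 3% DMSO at 25 °C. Eleven 2-fold concentrations from 300 µM top, stop-flow with 60 s association and ≥120 s dissociation. Data double-referenced and DMSO-corrected; KD by steady-state affinity fit, n=1.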

Ketohexokinase [2] = target: T1, Ketohexokinase; assay: Inhibition of recombinant human N-terminal His-tagged KHK expressed in Escherichia coli BL21(DE3) using fructose as substrate incubated for 30 mins followed by ATP addition measured for 30 mins by pyruvate kinase-lactate dehydrogenase coupled enzyme assay
Procedure, shortened: (§1)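 Thrombin-cleaved (His-tag removed) human or rat KHK at 10 nM, preincubated 30 min at room temperature with compound (11-point series, 2.5% DMSO). Started with 0.2 mM ATP; NADH A340 read kinetically for 30 min. IC50 from nonlinear fit of percent inhibition; mean of replicates.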

[3] = target: T2, Ketohexokinase (Homo sapiens) (UniProt P50053); assay: Inhibition of recombinant full length human His-tagged KHK expressed in Escherichia coli BL21(DE3) using at 240 uM by 1D NMR-STD spectroscopic method
T2 sequence (whole entry): T1 sequence (P50053 whole entry)
Procedure, shortened: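 Full-length His-tagged human KHK (tag retained) at 5 μM in 50 mM Tris-d, 100 mM NaCl, 2 mM TCEP-d, 5% glycerol-d, pH 7.5, 298 K. AMP-PMP at 240 μM served as positive control. Saturation-transfer difference NMR used 512 scans and 3 s Gaussian on/off-resonance saturation. Binding was called from positive difference signals, with ligands assigned against each fragment's 1D 1H reference spectrum.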

[4] = Apparent clearance in human liver microsomes; assay type: ADME, microsome; details: read-out: CLH(app)
[5] = Octanol/water partition coefficient, log D of the compound at pH 7.4 by shake-flask method; assay type: physicochemical
Procedure, shortened: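 LogD measured by shake-flask octanol:water partition at pH 7.4.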

Ketohexokinase [6] = target: T3, Ketohexokinase (Rattus norvegicus, UniProt Q02974); assay: Inhibition of recombinant rat N-terminal His-tagged KHK expressed in Escherichia coli BL21(DE3) using fructose as substrate incubated for 30 mins followed by ATP addition measured for 30 mins by pyruvate kinase-lactate dehydrogenase coupled enzyme assay; procedure, shortened: as §1
T3 sequence (Q02974 whole entry): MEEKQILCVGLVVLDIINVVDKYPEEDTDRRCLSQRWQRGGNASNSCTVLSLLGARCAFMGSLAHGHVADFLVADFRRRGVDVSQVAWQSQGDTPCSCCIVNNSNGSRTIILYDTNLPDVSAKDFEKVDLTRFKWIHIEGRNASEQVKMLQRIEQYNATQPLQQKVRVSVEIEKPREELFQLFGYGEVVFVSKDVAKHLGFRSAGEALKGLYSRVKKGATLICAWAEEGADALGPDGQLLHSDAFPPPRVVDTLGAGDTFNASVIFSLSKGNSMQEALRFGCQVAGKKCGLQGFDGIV

[7] = Apparent permeability in RRCK cells by LC-MS/MS analysis; assay type: ADME, cell-based, Canis lupus familiaris, MDCKII-LE; details: dog, MDCK
[8] = Thermodynamic solubility of compound at pH 7.4; assay type: physicochemical; details: buffer, read-out: Therm_solubility
Procedure, shortened: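 Thermodynamic solubility determined at pH 7.4.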

[9] = Fraction unbound in human plasma at 10 uM measured at 2 to 24 hrs by equilibrium dialysis method; assay type: ADME, cell-free
[10] = Volume of distribution in rat at 1 mg/kg, iv; assay type: ADME, organism-based; details: in vivo
Procedure, shortened: (§2)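 Rat PK following a 1 mg/kg intravenous dose; systemic clearance, volume of distribution and effective half-life derived from plasma exposure.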

[11] = Half life in rat at 1 mg/kg, iv; assay type: ADME, organism-based; details: in vivo; procedure, shortened: as §2
Rattus norvegicus [12] = assay: Oral bioavailability in rat at 5 mg/kg; assay type: ADME, organism-based; details: in vivo
[13] = Cmax in rat at 5 mg/kg; assay type: ADME, organism-based; parameters: dose 5 mg/kg; details: in vivo
Rattus norvegicus [14] = assay: AUClast in rat at 5 mg/kg, po; assay type: ADME, organism-based; parameters: dose 5 mg/kg, route oral, time 0 - last; details: in vivo
Rattus norvegicus [15] = assay: Time required for plasma concentration to reach above in vitro rat KHK IC50 in rat at 150 mg/kg, po
Procedure, shortened: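 Rats dosed orally at 150 mg/kg as a nanocrystal suspension (1% polyvinylpyrrolidone / 0.025% sodium lauryl sulfate / 1% pluronic).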

Salmonella typhimurium = assay: Genotoxicity in Salmonella typhimurium by Ames test; assay type: toxicity; details: salmonella enterica subsp. enterica serovar typhimurium
HepG2 = assay: Cytotoxicity against human HepG2 cells up to 300 uM after 72 hrs; assay type: cell-based; details: hepg2, 72 h
Procedure, shortened: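 HepG2 cells incubated with compound at concentrations up to 300 µM for 72 hours to assess toxicity.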

Rattus norvegicus [16] = assay: In vivo inhibition of KHK-C in po dosed Sprague-Dawley rat assessed as decrease in F1P levels in liver administered for 1 hr followed by bolus fructose administration measured 2 mins after iv infusion by LC/MS analysis; assay type: functional
Procedure, shortened: (§3)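 Male Sprague Dawley rats (~200 g, jugular-cannulated) were fasted 16 h and given oral compound as a 0.5% methylcellulose nano-milled suspension. After 1 h they received an i.v. fructose bolus of 500 mg/kg over 20 s, and were decapitated 2 min later. Liver and kidney F1P was quantified by ion-exchange LC/MS/MS against a 13C-xylitol internal standard. ED50 from a four-parameter fit; n = 7-8.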

Rattus norvegicus [17] = assay: In vivo inhibition of KHK-C in po dosed Sprague-Dawley rat assessed as decrease in F1P levels in kidney administered for 1 hr followed by bolus fructose administration measured 2 mins after iv infusion by LC/MS analysis; assay type: functional; procedure, shortened: as §3
Rattus norvegicus [18] = assay: In vivo inhibition of fructose metabolism in po dosed Sprague-Dawley rat assessed as increase in plasma fructose level administered for 1 hr followed by oral bolus fructose administration measured after 2 mins by LC/MS analysis; assay type: functional, organism-based
Procedure, shortened: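 Fasted (16 h) non-cannulated male Sprague Dawley rats were dosed orally with compound in a 0.5% methylcellulose nano-milled suspension. One hour later they received 2 g/kg oral fructose. Tail-vein K2EDTA plasma was methanol-extracted with 13C6-fructose internal standard and analysed by HILIC LC-MS/MS; n = 6-8.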

[19] = target: Voltage-gated inwardly rectifying potassium channel KCNH2 (Homo sapiens, UniProt Q12809); assay: Inhibition of human ERG
Chain of Voltage-gated inwardly rectifying potassium channel KCNH2 (Q12809 whole entry): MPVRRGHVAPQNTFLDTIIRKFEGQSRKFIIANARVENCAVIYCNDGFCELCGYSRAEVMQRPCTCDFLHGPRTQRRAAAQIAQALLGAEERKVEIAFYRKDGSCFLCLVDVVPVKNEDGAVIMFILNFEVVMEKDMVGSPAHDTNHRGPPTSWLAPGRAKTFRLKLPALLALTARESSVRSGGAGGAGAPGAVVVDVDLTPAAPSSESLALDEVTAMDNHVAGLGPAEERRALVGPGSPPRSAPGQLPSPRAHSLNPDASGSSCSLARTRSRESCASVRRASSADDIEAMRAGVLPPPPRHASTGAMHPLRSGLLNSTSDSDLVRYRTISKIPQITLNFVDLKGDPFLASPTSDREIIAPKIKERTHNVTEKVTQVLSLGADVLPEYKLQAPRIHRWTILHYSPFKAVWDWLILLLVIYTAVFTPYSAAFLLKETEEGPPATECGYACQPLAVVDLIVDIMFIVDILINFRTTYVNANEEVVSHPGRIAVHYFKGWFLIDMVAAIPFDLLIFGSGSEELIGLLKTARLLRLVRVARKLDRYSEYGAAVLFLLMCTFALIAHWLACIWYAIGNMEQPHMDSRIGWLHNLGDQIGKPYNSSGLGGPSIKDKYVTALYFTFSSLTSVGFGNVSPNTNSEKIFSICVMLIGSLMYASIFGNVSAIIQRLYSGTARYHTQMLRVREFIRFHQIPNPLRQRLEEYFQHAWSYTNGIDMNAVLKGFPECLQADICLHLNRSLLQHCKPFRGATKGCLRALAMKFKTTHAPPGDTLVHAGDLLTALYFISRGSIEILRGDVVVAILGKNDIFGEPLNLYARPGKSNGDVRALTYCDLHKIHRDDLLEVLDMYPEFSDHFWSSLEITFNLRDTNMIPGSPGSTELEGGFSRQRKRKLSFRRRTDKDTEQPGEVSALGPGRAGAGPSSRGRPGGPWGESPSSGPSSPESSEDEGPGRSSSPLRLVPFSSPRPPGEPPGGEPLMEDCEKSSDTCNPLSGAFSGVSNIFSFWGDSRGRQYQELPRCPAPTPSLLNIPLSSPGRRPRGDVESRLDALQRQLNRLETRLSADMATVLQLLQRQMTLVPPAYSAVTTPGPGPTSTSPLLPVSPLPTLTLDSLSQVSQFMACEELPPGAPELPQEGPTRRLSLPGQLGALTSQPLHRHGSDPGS

Cytochrome P450 1A2 = target: T4, Cytochrome P450 1A2 (Homo sapiens, UniProt P05177); assay: Inhibition of human CYP1A2 at 3 uM; assay type: ADME
T4 sequence (P05177 whole entry): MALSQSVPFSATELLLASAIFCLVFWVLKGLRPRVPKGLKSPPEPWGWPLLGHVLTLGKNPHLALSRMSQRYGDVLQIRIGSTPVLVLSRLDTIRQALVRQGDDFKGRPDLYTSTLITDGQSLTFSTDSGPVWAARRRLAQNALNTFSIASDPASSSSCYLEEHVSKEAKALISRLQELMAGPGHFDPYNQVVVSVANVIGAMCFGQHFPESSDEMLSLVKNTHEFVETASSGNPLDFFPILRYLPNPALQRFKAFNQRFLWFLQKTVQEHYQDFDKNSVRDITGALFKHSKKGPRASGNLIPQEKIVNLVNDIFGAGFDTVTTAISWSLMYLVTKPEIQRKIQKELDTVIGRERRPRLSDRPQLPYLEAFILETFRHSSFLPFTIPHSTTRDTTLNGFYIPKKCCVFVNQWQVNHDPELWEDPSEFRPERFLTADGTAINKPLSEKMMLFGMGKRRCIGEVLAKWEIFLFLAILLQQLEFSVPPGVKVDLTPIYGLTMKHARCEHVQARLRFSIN

Cytochrome P450 2C19 = Cytochrome P450 2C19 (Homo sapiens, UniProt P33261); assay: Inhibition of human CYP2C19 at 3 uM; assay type: ADME
Chain of Cytochrome P450 2C19 (P33261 whole entry): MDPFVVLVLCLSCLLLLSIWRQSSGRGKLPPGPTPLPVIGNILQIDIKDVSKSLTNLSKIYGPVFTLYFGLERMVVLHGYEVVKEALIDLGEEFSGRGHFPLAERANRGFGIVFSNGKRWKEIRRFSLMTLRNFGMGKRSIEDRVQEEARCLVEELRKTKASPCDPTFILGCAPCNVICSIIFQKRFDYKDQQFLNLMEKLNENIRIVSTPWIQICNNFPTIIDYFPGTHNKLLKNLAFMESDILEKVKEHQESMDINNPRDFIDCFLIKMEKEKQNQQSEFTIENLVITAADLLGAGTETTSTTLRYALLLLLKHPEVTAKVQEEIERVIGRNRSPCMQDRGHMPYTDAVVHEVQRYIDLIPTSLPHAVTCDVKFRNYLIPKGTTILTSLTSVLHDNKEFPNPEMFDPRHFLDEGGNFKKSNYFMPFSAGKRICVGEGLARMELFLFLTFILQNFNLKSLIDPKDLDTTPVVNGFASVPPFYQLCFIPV

Cytochrome P450 2C8 = target: T5, Cytochrome P450 2C8 (Homo sapiens, UniProt P10632); assay: Inhibition of human CYP2C8 at 3 uM; assay type: ADME
T5 sequence (P10632 whole entry): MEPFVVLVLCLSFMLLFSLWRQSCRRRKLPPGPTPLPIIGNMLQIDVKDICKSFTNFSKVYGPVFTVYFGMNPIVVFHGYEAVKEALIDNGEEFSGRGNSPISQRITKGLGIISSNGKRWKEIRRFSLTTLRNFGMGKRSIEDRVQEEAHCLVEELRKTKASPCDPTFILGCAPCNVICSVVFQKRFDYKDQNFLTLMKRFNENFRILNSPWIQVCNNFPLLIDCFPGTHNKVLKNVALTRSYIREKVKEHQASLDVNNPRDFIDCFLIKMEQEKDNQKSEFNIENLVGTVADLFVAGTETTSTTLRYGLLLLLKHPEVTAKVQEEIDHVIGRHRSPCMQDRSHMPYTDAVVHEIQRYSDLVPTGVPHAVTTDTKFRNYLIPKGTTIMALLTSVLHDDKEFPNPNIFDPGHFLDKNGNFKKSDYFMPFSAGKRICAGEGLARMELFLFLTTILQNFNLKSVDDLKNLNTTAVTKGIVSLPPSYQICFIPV

Cytochrome P450 2C9 = Cytochrome P450 2C9 (Homo sapiens, UniProt P11712); assay: Inhibition of human CYP2C9 at 3 uM; assay type: ADME
Chain of Cytochrome P450 2C9 (P11712 whole entry): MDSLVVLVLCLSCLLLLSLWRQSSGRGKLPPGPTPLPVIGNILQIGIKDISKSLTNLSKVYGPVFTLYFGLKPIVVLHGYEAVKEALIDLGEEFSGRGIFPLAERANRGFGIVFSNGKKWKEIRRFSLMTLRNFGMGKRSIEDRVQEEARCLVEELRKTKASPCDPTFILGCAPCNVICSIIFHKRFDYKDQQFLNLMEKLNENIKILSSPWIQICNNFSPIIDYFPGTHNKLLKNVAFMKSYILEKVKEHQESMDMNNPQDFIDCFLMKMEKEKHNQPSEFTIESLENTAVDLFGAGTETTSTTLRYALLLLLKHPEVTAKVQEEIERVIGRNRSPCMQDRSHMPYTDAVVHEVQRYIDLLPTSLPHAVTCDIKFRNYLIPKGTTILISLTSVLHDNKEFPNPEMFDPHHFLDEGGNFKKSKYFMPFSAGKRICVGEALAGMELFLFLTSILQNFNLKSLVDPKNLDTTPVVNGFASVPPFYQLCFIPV

Cytochrome P450 2D6 = Cytochrome P450 2D6 (Homo sapiens, UniProt P10635); assay: Inhibition of human CYP2D6 at 3 uM; assay type: ADME
Chain of Cytochrome P450 2D6 (P10635 whole entry): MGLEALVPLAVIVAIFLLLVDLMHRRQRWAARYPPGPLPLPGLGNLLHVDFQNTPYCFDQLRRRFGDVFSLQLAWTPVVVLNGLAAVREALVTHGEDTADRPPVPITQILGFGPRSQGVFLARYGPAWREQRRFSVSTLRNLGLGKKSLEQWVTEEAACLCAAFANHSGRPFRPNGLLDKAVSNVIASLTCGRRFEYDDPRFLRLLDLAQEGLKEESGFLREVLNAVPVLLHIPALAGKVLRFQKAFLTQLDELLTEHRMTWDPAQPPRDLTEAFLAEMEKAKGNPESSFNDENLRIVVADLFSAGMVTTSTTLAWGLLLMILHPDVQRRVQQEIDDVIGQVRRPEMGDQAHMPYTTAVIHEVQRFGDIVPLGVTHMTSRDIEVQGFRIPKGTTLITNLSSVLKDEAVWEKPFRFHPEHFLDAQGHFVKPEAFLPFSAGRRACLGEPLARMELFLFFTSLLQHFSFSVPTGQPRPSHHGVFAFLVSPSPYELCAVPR

Cytochrome P450 3A4 = Cytochrome P450 3A4 (Homo sapiens, UniProt P08684); assay: Inhibition of human CYP3A4 at 3 uM; assay type: ADME
Chain of Cytochrome P450 3A4 (P08684 whole entry): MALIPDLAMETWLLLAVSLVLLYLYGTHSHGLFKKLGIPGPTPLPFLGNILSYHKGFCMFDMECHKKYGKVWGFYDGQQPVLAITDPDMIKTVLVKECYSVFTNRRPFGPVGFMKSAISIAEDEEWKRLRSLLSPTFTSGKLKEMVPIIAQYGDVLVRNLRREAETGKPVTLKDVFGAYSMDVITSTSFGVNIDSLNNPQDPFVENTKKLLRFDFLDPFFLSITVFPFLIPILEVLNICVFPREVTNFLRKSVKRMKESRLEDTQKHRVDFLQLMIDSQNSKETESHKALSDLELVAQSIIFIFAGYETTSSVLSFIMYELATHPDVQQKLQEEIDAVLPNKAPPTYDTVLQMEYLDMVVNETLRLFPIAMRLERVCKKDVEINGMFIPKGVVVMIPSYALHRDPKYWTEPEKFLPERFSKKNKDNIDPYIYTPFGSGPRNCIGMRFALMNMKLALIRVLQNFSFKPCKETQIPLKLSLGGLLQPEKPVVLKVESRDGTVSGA

[20] = Apparent clearance in rat liver microsomes; assay type: ADME, microsome; details: read-out: CLH(app)
Ketohexokinase [21] = target: T1, Ketohexokinase
Ketohexokinase [22] = target: T1, Ketohexokinase; remark: listed apart in the source
[23] = Rattus norvegicus, Sprague-Dawley

Cc1c[nH]c2ncnc(N3CCC[C@@H](CO)C3)c12
Kd (Ketohexokinase [1]): 20 µM
IC50 (Ketohexokinase [2]; read-out: IC50): 118 µM
IC50 (Ketohexokinase [2]; read-out: pIC50 (converted)): 120 µM
inhibition [3]: Active

C[C@@]1(O)CCN(c2c(C#N)c(C(F)(F)F)nc3cc[nH]c23)C1
IC50 (Ketohexokinase [2]; read-out: IC50): 24.2 µM
microsomal CLint [4]: < 8 µL/min/mg
logD [5]: 2.1

C[C@]1(O)CCN(c2nc(N3C[C@H](O)[C@@H](O)C3)cc(C(F)(F)F)c2C#N)C1
IC50 (Ketohexokinase [6]; read-out: IC50): 0.34 µM
IC50 (Ketohexokinase [6]; read-out: pIC50 (converted)): 0.501 µM
microsomal CLint [4]: < 8 µL/min/mg
logD [5]: 2.2
Papp [7]: 3.5 ×10⁻⁶ cm/s
solubility thermodynamic [8]: 503 µM (≈ 187 µg/mL)
fraction unbound at 10 µM [9]: 0.13
Vd [10]: 1.38 L/kg
half-life [11]: 1.2 h
F (Rattus norvegicus [12]): 45%
Cmax [13]: 2940 ng/mL
AUClast (Rattus norvegicus [14]): 14500 ng·h/mL
Time (Rattus norvegicus [15]): 14 h
Activity (Salmonella typhimurium): Non-Toxic
Activity (HepG2): Non-Toxic
inhibition (Rattus norvegicus [16]): Dose-dependent effect
pED50 (Rattus norvegicus [16]): 1.48
ED50 (Rattus norvegicus [16]; [23]): 30 mg/kg
inhibition (Rattus norvegicus [17]): Dose-dependent effect
pED50 (Rattus norvegicus [17]): 1.2
ED50 (Rattus norvegicus [17]; [23]): 15.7 mg/kg
inhibition (Rattus norvegicus [18]): Dose-dependent effect
inhibition (INH) [19]: Not Active
inhibition (INH) (Cytochrome P450 1A2): Not Active
inhibition (INH) (Cytochrome P450 2C19): Not Active
inhibition (INH) (Cytochrome P450 2C8): Not Active
inhibition (INH) (Cytochrome P450 2C9): Not Active
inhibition (INH) (Cytochrome P450 2D6): Not Active
inhibition (INH) (Cytochrome P450 3A4): Not Active
microsomal CLint [20]: < 8 µL/min/mg
IC50 (Ketohexokinase [21]): 0.316 µM
IC50 (Ketohexokinase [22]): 0.39 µM

N#Cc1cc(F)c(N)nc1Cl
Kd (Ketohexokinase [1]): 103 µM
IC50 (Ketohexokinase [2]; read-out: IC50): > 500 µM
inhibition [3]: Active

C[C@]1(O)CCN(c2nc(N3CCN(CCO)CC3)cc(C(F)(F)F)c2C#N)C1
IC50 (Ketohexokinase [2]; read-out: IC50): 1.03 µM
microsomal CLint [4]: 14 µL/min/mg
logD [5]: 2.2
